The list is not random: actives were taken first. Their share in the collection is about 6.4%.
WT yeast gro inh: growth inhibition of WT strain, primary screen, mitochondrial fusion inhibitor project, WT and mutant strains, chemical genetic; mitochondrial fusion phenotypic screen; inhibition, % at 10 µM; actives 2.1% (n = 190,000); in the data active = inhibition above about 58%; tested in S. cerevisiae
CHOP inhibitor: inhibitors of CHOP promoter induction, primary screen, cell-based, unfolded protein response, luciferase reporter. CHO-K1 CHOP-promoter luciferase, tunicamycin-induced, 15-18 h. inhibition, % at 10 µM. actives 3.8% (n = 220,000);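 active = compounds that reduced the stress-induced luciferase reporter signal by more than about 70% of percent inhibition, limit read from the data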
EBV gp42 block: Epstein-Barr virus gp42 inhibitors, primary screen, biochemical, uHTS, fluorescence polarization | Fluorescence polarization binding assay, mP read-out | inhibition, % (tested at 21.74 µM) | actives 0.42% (n = 220,000); in the data active = inhibition above about 50%
Target sequence (Q1HVG2 whole entry, looked up): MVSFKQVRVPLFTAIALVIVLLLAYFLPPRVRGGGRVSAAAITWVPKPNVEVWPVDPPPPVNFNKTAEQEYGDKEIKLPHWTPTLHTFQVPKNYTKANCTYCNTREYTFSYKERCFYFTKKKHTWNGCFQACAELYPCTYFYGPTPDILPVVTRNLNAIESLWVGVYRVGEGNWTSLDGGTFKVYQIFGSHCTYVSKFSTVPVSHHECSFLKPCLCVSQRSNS
TbMetRS inhib: T. brucei MetRS inhibitors, primary screen, biochemical, luminescence | methionyl-tRNA synthetase (Trypanosoma brucei brucei) | purified T. brucei MetRS, ATP depletion, Kinase-Glo luminescence | inhibition, % at 11.9 µM | actives 0.4% (n = 360,000) | AID 624268, 2012;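 active = inhibition above a per-plate cutoff of the control wells' mean inhibition plus 3 SD, cut at about 5.5% in these data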
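technique = Kinase-Glo luminescence, ATP depletion format | system = purified MetRS (methionyl-tRNA synthetase) enzyme from Trypanosoma brucei | timing = 15 min preincubation, 2 h reaction, all 25 °C | evaluation = percent inhibition versus plate control medians | dosing = single dose, 11.9 µM final nominal, 0.9% final DMSO | also added = substrates ATP, L-methionine and bulk Escherichia coli tRNA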
MPTP inh: mitochondrial permeability transition pore inhibitors, primary screen, biochemical, isolated mouse mitochondria, absorbance. Ca2+ swelling absorbance, 30 min. inhibition, % at 10 µM. actives 1.4% (n = 360,000). AID 602449, 2012;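 active = inhibition of 50% or more, scaled per plate between neutral and stimulator controls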
GRIN3A LBD mod: binders of NR3A ligand-binding domain, primary screen, biophysical, differential scanning fluorimetry, uHTS | NR3A LBD differential scanning fluorimetry, Tm shift; 0% = protein alone, 100% = glycine-bound protein | Tm shift relative to glycine control, % at 25 µM | actives 2.5% (n = 340,000) | AID 1259313, 2017;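 active = melting temperature shift of at least 10% of the positive control shift, at one fixed dose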
Each line names hits and unclear results; the compound was inactive in the other large screens.

C[C@@H]1CN([C@H](C)CO)C(=O)c2cc(NC(=O)Nc3ccc(C(F)(F)F)cc3)ccc2O[C@H]1CN(C)Cc1ccc(Cl)c(Cl)c1	GRIN3A LBD mod 31.8 (no result: WT yeast gro inh, CHOP inhibitor, EBV gp42 block)
Cc1cc2n(n1)SC(Nc1ccc(F)cc1)N2 (stereo not drawn)	none
O=c1[nH]c(C2CCN(S(=O)(=O)c3ccc(S(=O)(=O)NC4CC4)cc3)CC2)nc2c1nnn2Cc1ccccc1	none (no result: WT yeast gro inh, CHOP inhibitor, EBV gp42 block)
COCCNC(=O)c1ccc2c(c1)nc(C)n2-c1cc(OC)c(OC)c(OC)c1	none
Nc1n[nH]c(N)c1N=Nc1ccccc1F	GRIN3A LBD mod 32.3 (no result: WT yeast gro inh, CHOP inhibitor, EBV gp42 block)
Cc1c(Cl)c([N+](=O)[O-])nn1CCCC(=O)N(Cc1ccccc1)Cc1ccccc1	CHOP inhibitor 73.4
COc1ccccc1-c1cc(-c2ccccc2)nc(=O)[nH]1	none (no result: WT yeast gro inh, CHOP inhibitor, EBV gp42 block)
NNC(=O)c1cccc(COc2ccc3c(c2)CCC3)c1	WT yeast gro inh 80.6
Cc1ccc(CNC(=O)CSc2ncn[nH]2)cc1	none (no result: WT yeast gro inh, CHOP inhibitor, EBV gp42 block)
O=C(CSC1=NC2(CCCCCC2)N=C1c1ccccc1)Nc1ccc2c(c1)OCCO2	WT yeast gro inh 58
N#Cc1c(N2CCN(C(=O)c3ccccc3)CC2)nc(-c2ccccc2)c2c1CCCC2	CHOP inhibitor 72
COc1ccc(S(=O)(=O)N(C)CC(=O)Nc2ccc(C(F)(F)F)cc2)cc1Cl	CHOP inhibitor 81
CCc1nnc(NC(=O)C(C)Sc2ccccc2)s1 (stereo not drawn)	none
Brc1ccccc1-c1nnc(CSc2nnnn2-c2ccccc2)o1	none
Cn1c(=O)c2[nH]c(CCCCc3nc4ccccc4[nH]3)nc2n(C)c1=O	none (no result: WT yeast gro inh, CHOP inhibitor, EBV gp42 block)
Cc1cc(N/N=C/c2cccc(F)c2)nc(NCc2ccccc2)n1	GRIN3A LBD mod 15.0 (no result: WT yeast gro inh)
Cc1ccc(CC(=O)Nc2cccnc2)cc1	none
CC(=O)Nc1ccc2nc(NC(=O)COc3ccc(C)cc3)sc2c1	none
Nn1c(SCC(=O)Nc2ccc3c(c2)OCO3)nnc1-c1ccncc1	WT yeast gro inh 88
O=C(NC1=NCCS1)c1cccc2ccccc12	WT yeast gro inh 81
CCCSc1nc(NCc2ccco2)c2c3c(sc2n1)COC(C)(C)C3	WT yeast gro inh 70
C[C@@H]1CN([C@H](C)CO)C(=O)CCCn2nncc2CO[C@H]1CN(C)Cc1ccccc1C(=O)O	none (no result: WT yeast gro inh, CHOP inhibitor, EBV gp42 block, GRIN3A LBD mod)
CCCCN(CCCC)CC(O)CN1C(=O)NC(C)(C)C1=O (stereo not drawn)	none
Nc1cc(Nc2ccccc2)ccn1	none (no result: WT yeast gro inh, CHOP inhibitor, EBV gp42 block)
O=[N+]([O-])c1ccccc1/C=C/C=N/N1CCCCC1	none
CCN1C(=O)C(CC(=O)NC2CCCCC2)N(CC)C1=O (stereo not drawn)	none
CCCCN(CCCC)c1ncnc2nc[nH]c12	WT yeast gro inh 78
CCC(NC(=O)c1ccccc1NC(=O)c1ccccc1)C(=O)O (stereo not drawn)	none
O=C1c2cnc3nc(SCc4ccccc4)nn3c2CC2c3ccccc3CCN12 (stereo not drawn)	WT yeast gro inh 80
C/C(=N\Nc1nnc(-c2ccccc2)c(-c2ccccc2)n1)c1cccc([N+](=O)[O-])c1	CHOP inhibitor 78
C=CCc1cccc(OC)c1OCCOCCn1ccnc1	GRIN3A LBD mod 12
O=C(C/C=N\OCc1ccc(Cl)cc1Cl)Nc1ccccc1	none
O=C(OCCN1C(=O)c2cccc3c(N4CCOCC4)ccc(c23)C1=O)c1ccccc1Cl	EBV gp42 block 146
CC(=O)c1sc(NCc2ccccc2)nc1C	none (no result: WT yeast gro inh, CHOP inhibitor, EBV gp42 block)
Cc1ccc(NC(=O)c2nnn(CC(=O)Nc3ccccc3)c2N)cc1C	none
O=C(N/N=C/c1ccncc1)c1cc2ccccc2cc1O	GRIN3A LBD mod 13 (no result: WT yeast gro inh, CHOP inhibitor, EBV gp42 block)
COc1cc2nc(/C=C/c3ccc(N(C)C)cc3)sc2cc1SC	none
COc1cc(CNc2nccn3ccnc23)cc(OC)c1	none (no result: WT yeast gro inh, CHOP inhibitor, EBV gp42 block, GRIN3A LBD mod)
Cc1ccccc1-n1nc(CSc2nc3ccccc3[nH]2)c(-c2ccccc2)c1N	none
S=C(N/N=C1\CCc2ccccc21)NC1CCCCC1	WT yeast gro inh 70
C/C(CC(=O)Nc1ccc(N(C)C)cc1)=N\NC(=O)Cc1csc(N)n1	none
CCCCC1=CC2=C(c3ccco3)C(=O)C(C)(OC(=O)c3ccc(OC)cc3)C(=O)C2=CN1CC(C)C (stereo not drawn)	CHOP inhibitor 79 (no result: WT yeast gro inh)
CC(=O)Nc1ccc2nc(NC(=O)CCc3ccccc3)sc2c1	GRIN3A LBD mod 22.5
CCCn1c2ccc(F)cc2c2nnc(SCCN3CCCCC3)nc21	none (no result: WT yeast gro inh, CHOP inhibitor, EBV gp42 block)
CCOc1ccccc1C(=O)Nc1c[nH]c(=O)[nH]c1=O	none (no result: WT yeast gro inh, CHOP inhibitor, EBV gp42 block)
CCn1c(CNc2nc3ccccc3n2C(C)C)nc2ccccc21	none
CCOc1ccc(Oc2c(/C=N/NC(=O)COc3ccccc3OC)c(C)nn2-c2ccccc2)cc1	WT yeast gro inh 67, CHOP inhibitor 85
CC(C)C(c1nnnn1Cc1ccccc1)N1CCc2ccccc2C1 (stereo not drawn)	CHOP inhibitor 76
Cc1nc(N2CCCC2)c2nnn(Cc3ccccc3Cl)c2n1	CHOP inhibitor 73
CN(C(=O)c1cccc(NC(=O)Cc2ccc(NC(=O)C3CCCN(S(=O)(=O)c4cccc([N+](=O)[O-])c4)C3)cc2)c1)C1CCCCC1 (stereo not drawn)	GRIN3A LBD mod 10 (no result: WT yeast gro inh, CHOP inhibitor, EBV gp42 block)
CCOc1ccc(N/C(C)=C\C(=O)c2ccc3c(c2)OCCO3)cc1	none
CCC/C(=C1/c2ccccc2C(=O)N1c1ccccc1)c1ccc2[nH]ccc2c1	GRIN3A LBD mod 13 (no result: WT yeast gro inh, CHOP inhibitor, EBV gp42 block)
O=C(CSc1nnc(-c2ccc(F)cc2)o1)Nc1ccc(S(=O)(=O)N2CCCCCC2)cc1	CHOP inhibitor 84
CCN1CCN(C(=O)C(C)Oc2ccc(S(=O)(=O)N3CCCC3)cc2C(N)=O)CC1 (stereo not drawn)	none (no result: WT yeast gro inh, CHOP inhibitor, EBV gp42 block)
Cc1ccn2c(Nc3ccccc3C)c(-c3ccccn3)nc2c1	WT yeast gro inh 72.5, CHOP inhibitor 88.2
CC(C)c1ccc(NC(=O)COC(=O)COc2ccccc2)cc1	none
COc1ccccc1N1CCN(C(=O)c2ccc3c(=O)n4c(nc3c2)CCCCC4)CC1	none (no result: WT yeast gro inh, CHOP inhibitor, EBV gp42 block)
CCn1nc(C)c(CN2CCC(n3nccc3NC(=O)Cc3ccccc3)CC2)c1C	GRIN3A LBD mod 14.1 (no result: WT yeast gro inh, CHOP inhibitor, EBV gp42 block)
COc1ccc(NC(=O)c2ccc(-c3ccc(OC)cc3)s2)cc1	GRIN3A LBD mod 22
COc1ccc(CN(C)C(c2ccccc2)c2nnnn2-c2ccccc2C)c(OC)c1C (stereo not drawn)	WT yeast gro inh 74.5, GRIN3A LBD mod 15.4
Cc1nn(-c2ccccc2)c(Cl)c1/C=N/NC(=O)c1cccc(S(=O)(=O)N2CCCC2)c1	none
COc1ccc(S(=O)(=O)N2CCCCCC2)cc1NC(=O)CN1C(=O)NC(C)(c2ccc(C)cc2)C1=O (stereo not drawn)	none (no result: WT yeast gro inh, CHOP inhibitor, EBV gp42 block)
CCOc1cc(/C=N/O)cc(Br)c1OCC	none
CCN(CC)C1CCN(c2nc3nonc3nc2NCCOC)C1 (stereo not drawn)	none
Cc1ccc(-c2csc(NC(=O)c3cc([N+](=O)[O-])ccc3N3CCOCC3)n2)cc1	none

Screening data: PubChem BioAssay, several laboratories
